Assay results: ChEMBL document CHEMBL1177660, “Discovery of novel purine derivatives with potent and selective inhibitory activity against c-Src tyrosine kinase” (Bioorg Med Chem, 2010)

Key:
[1] = target: T1, Proto-oncogene tyrosine-protein kinase Src (Homo sapiens, UniProt P12931); experiment: Inhibition cSRC
[2] = target: T1, Proto-oncogene tyrosine-protein kinase Src; experiment: Inhibition cSRC at 10 uM
Method in brief: (§1)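 Purified kinases assayed by ELISA on wells coated with 20 µg/mL poly(Glu,Tyr)4:1. Detected with PY99 anti-phosphotyrosine, HRP anti-mouse IgG and o-phenylenediamine; A492.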

[3] = target: T2, Tyrosine-protein kinase ABL1 (Homo sapiens, UniProt P00519); experiment: Inhibition cABl; method in brief: as §1
[4] = target: T2, Tyrosine-protein kinase ABL1; experiment: Inhibition cABl at 10 uM; method in brief: as §1
[5] = target: T3, Mast/stem cell growth factor receptor Kit (Homo sapiens, UniProt P10721); experiment: Inhibition kit; method in brief: as §1
[6] = target: T3, Mast/stem cell growth factor receptor Kit; experiment: Inhibition kit at 10 uM; method in brief: as §1
[7] = target: Receptor tyrosine-protein kinase erbB-2 (Homo sapiens) (UniProt P04626); experiment: Inhibition ErbB2 at 10 uM; method in brief: as §1
[8] = target: Vascular endothelial growth factor receptor 2 (Homo sapiens) (UniProt P35968); experiment: Inhibition KDR at 10 uM; method in brief: as §1
[9] = target: Vascular endothelial growth factor receptor 1 (Homo sapiens) (UniProt P17948); experiment: Inhibition VEGFR1 at 10 uM; method in brief: as §1
[10] = target: Platelet-derived growth factor receptor beta (Homo sapiens) (UniProt P09619); experiment: Inhibition PDGFRbeta at 10 uM; method in brief: as §1
[11] = target: Fibroblast growth factor receptor 1 (Homo sapiens) (UniProt P11362); experiment: Inhibition FGFR1 at 10 uM; method in brief: as §1
[12] = target: Ephrin type-A receptor 2 (Homo sapiens) (UniProt P29317); experiment: Inhibition EphA2 at 10 uM; method in brief: as §1
[13] = target: T4, Ephrin type-B receptor 2 (Homo sapiens) (UniProt P29323); experiment: Inhibition EphB2 at 10 uM; method in brief: as §1
T4 sequence (whole entry): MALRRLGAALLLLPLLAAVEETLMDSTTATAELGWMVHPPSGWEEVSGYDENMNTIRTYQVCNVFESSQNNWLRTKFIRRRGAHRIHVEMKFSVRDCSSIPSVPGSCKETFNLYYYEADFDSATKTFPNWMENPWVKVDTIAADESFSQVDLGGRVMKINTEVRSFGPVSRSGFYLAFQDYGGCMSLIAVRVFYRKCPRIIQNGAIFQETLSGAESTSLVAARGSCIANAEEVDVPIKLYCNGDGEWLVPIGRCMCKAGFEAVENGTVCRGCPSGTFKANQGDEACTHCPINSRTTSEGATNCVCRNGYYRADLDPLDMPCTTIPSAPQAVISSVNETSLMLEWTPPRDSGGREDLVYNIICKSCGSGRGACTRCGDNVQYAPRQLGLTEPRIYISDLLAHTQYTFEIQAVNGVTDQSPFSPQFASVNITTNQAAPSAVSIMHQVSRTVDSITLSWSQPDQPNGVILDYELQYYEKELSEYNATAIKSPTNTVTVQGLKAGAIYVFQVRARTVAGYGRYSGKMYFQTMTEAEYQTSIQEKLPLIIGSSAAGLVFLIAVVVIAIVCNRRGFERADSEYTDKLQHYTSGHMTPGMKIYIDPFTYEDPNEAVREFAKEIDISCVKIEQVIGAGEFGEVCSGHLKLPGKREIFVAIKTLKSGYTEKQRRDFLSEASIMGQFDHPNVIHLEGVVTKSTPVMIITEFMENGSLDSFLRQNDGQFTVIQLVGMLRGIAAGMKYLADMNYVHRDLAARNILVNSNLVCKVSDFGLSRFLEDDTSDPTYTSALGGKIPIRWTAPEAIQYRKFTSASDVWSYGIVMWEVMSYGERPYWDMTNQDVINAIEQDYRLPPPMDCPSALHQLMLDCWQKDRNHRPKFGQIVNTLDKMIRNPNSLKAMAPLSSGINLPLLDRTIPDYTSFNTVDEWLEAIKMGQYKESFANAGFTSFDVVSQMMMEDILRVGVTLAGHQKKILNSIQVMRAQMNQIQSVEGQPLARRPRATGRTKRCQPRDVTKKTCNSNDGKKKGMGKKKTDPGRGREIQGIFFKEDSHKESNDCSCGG

[14] = target: T1, Proto-oncogene tyrosine-protein kinase Src; experiment: Inhibition of SRC phosphorylation in human MDA-MB-231 cells; type: cell-based
Method in brief: (§2)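 MDA-MB-231 cells, 4.5×10^5 per well, plated overnight. Then exposed for 24 h to 1, 3 or 10 µM compound or DMSO alone. Western blot probed p-Src (Tyr416), total Src, p-FAK (Tyr861), FAK and GAPDH. Three independent blots.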

[15] = target: Focal adhesion kinase 1 (Homo sapiens) (UniProt Q05397); experiment: Inhibition of FAK phosphorylation in human MDA-MB-231 cells by Western blotting; type: cell-based; method in brief: as §2
[16] = target: T1, Proto-oncogene tyrosine-protein kinase Src; experiment: Inhibition of human SRC-mediated invasion of human MDA-MB-231 cells; type: cell-based
Method in brief: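 Matrigel-coated (1 mg/mL) Transwell filters, 8 lm pores, with 10% FBS in the lower chamber. MDA-MB-231 cells and compound or DMSO were added together to the upper chamber and invaded 18 h at 37 °C. Non-invaded cells were removed. Invaded cells were stained with crystal violet, extracted with 10% acetic acid and read at 595 nm. Mean of three experiments, SD.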

MDA-MB-231 = experiment: Antiproliferative activity against human MDA-MB-231 cells assessed as viability after 24 hrs by MTT assay; type: functional
Method in brief: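 MDA-MB-231 cells (ATCC; L15 medium, 10% FBS, 37 °C, 5% CO2) exposed to test concentrations for 24 h; viability scored by MTT.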

[17] = target: Fibroblast growth factor receptor 2 (Homo sapiens) (UniProt P21802); conditions: 10 uM
[18] = target: Hepatocyte growth factor receptor (Homo sapiens) (UniProt P08581); conditions: 10 uM
[19] = target: T1, Proto-oncogene tyrosine-protein kinase Src; experiment: Inhibition of human SRC-mediated migration of human MDA-MB-231 cells by wound-healing assay

T1 sequence (P12931 2-536 limits assumed): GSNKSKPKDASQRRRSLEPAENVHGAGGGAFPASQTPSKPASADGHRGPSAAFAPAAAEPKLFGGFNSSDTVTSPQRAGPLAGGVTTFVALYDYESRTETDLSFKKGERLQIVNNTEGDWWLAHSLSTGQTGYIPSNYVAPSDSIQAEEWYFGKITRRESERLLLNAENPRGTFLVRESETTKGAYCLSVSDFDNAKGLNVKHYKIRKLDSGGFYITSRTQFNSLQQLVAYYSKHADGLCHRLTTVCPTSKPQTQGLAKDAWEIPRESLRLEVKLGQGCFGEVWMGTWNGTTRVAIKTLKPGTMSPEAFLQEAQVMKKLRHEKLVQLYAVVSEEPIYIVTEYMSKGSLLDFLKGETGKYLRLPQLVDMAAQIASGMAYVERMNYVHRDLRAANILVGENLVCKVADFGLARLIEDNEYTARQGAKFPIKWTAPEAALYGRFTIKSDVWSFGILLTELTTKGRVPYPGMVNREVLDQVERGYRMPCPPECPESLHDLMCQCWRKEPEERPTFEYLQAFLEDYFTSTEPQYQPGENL
T3 sequence (P10721 whole entry): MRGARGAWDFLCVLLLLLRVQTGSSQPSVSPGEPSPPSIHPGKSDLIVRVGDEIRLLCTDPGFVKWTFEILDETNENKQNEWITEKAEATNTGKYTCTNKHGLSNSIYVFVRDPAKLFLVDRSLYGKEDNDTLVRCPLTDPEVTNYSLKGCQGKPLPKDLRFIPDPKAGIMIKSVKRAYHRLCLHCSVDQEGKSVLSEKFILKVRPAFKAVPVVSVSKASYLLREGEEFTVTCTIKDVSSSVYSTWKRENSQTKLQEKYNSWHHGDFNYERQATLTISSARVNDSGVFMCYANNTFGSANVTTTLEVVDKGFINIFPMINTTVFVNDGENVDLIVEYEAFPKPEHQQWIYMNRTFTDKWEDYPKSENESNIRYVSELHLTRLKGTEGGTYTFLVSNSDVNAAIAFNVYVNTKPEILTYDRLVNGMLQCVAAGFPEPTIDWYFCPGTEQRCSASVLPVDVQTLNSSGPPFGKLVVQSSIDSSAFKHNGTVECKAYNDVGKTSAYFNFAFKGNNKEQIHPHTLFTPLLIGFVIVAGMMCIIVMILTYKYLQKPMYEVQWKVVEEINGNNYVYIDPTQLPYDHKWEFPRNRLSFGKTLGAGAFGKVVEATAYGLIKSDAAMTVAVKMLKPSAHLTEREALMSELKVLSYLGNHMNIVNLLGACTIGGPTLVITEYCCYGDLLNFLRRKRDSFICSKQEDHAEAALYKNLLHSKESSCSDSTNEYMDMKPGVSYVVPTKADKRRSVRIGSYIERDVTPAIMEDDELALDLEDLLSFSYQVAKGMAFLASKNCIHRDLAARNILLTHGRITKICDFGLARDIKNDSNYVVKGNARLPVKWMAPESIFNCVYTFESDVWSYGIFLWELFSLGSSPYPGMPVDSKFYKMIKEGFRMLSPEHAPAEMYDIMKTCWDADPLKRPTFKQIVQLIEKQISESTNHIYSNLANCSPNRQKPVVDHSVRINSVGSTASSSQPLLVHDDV
T2 sequence (P00519 whole entry): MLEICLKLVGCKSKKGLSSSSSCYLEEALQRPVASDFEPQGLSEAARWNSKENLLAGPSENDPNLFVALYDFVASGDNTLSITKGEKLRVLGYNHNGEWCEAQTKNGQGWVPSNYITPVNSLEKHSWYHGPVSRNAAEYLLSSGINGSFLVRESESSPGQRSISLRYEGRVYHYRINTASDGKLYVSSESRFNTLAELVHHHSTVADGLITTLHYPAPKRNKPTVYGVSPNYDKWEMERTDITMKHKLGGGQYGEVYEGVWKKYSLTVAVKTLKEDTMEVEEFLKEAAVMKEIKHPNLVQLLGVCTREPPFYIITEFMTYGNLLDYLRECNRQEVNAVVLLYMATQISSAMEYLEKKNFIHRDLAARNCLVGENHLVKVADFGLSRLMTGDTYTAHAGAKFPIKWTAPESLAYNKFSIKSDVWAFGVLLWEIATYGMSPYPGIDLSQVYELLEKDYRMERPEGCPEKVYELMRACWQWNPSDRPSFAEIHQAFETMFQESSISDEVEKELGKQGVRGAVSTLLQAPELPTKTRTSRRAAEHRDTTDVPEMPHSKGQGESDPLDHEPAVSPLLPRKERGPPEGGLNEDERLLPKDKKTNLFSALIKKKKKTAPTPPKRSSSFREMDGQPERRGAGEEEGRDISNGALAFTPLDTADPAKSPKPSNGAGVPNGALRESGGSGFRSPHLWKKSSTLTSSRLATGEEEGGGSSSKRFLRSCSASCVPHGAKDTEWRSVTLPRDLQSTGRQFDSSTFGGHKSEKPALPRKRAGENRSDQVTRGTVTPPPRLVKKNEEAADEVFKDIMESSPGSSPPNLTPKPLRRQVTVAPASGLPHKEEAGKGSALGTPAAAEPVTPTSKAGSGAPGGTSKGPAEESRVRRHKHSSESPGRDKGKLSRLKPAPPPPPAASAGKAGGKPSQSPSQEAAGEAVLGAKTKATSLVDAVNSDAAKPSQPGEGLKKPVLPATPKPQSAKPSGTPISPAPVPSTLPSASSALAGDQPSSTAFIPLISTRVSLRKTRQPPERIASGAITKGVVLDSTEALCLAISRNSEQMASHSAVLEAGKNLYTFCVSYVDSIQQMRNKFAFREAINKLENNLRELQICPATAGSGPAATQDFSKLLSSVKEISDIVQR
Chain of Vascular endothelial growth factor receptor 2 (Homo sapiens) (P35968 whole entry): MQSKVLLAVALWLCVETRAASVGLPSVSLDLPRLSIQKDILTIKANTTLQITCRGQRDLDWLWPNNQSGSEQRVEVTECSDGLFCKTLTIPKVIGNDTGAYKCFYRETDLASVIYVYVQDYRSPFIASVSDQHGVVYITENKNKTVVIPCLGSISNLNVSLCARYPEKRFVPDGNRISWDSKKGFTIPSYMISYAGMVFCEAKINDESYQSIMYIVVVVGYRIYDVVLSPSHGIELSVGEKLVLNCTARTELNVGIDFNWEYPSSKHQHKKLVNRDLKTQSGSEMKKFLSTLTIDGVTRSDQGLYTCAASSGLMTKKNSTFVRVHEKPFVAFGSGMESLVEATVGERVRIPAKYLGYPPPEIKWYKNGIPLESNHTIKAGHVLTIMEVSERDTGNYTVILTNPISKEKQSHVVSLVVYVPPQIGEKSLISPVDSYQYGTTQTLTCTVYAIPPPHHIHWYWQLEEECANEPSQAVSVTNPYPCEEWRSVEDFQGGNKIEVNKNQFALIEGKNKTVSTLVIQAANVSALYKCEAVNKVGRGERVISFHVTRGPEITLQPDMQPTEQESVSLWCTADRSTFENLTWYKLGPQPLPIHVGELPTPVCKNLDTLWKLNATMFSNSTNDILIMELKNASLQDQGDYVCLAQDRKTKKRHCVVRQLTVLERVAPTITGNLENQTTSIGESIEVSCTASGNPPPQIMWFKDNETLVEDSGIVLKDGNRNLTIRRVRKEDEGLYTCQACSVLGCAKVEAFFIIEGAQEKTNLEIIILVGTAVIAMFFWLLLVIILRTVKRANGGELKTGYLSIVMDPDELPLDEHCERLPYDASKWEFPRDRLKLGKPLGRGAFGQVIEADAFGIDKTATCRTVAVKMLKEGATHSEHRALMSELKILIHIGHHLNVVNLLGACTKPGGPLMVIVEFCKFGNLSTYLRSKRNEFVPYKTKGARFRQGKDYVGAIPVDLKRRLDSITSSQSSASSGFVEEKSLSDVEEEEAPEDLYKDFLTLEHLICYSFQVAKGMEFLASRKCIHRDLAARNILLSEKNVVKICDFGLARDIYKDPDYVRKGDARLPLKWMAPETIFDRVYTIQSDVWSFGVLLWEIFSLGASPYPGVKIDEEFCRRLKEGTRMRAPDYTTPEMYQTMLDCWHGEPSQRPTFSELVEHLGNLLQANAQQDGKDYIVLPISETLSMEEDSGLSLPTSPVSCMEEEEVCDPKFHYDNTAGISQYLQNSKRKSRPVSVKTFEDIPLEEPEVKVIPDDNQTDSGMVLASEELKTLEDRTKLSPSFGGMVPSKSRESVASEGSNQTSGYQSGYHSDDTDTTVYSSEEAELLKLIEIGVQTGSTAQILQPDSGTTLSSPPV
Chain of Ephrin type-A receptor 2 (Homo sapiens) (P29317 whole entry): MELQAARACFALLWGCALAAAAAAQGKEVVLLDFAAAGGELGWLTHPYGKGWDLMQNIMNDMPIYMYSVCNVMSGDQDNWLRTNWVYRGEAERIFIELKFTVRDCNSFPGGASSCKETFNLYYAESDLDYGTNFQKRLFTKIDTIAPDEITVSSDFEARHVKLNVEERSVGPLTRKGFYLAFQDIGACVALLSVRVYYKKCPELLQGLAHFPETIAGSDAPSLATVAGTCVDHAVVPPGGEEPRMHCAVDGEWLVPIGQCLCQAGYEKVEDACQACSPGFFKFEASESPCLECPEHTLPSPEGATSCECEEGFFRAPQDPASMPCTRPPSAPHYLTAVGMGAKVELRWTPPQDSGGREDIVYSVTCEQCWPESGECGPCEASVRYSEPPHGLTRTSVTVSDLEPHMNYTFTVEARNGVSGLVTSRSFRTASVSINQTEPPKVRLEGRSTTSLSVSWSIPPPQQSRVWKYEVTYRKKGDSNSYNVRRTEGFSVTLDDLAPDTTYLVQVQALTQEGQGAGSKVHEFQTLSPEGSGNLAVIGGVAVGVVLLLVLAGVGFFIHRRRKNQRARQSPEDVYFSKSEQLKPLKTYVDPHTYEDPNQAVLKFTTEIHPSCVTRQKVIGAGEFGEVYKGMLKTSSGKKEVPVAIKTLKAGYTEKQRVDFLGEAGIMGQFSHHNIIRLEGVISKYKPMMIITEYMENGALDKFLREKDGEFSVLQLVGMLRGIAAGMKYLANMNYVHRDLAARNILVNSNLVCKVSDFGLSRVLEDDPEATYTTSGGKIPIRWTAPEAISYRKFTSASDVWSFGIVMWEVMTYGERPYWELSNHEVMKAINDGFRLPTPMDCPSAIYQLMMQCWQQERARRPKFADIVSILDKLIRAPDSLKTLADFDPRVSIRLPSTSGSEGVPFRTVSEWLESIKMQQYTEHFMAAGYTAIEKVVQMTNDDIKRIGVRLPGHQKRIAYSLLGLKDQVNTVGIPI

NS(=O)(=O)c1ccc(Nc2nc(N3CCNCC3)nc3[nH]cnc23)cc1
IC50 [1]: 1.82 µM

Brc1ccc(Nc2nc(N3CCOCC3)nc3[nH]cnc23)cc1
IC50 [1]: 0.45 µM

c1ccc(Cn2cnc3c(N4CCOCC4)ncnc32)cc1
IC50 [1]: > 10 µM | inhibition [2]: 0%

c1ccc(Nc2nc(N3CCOCC3)nc3[nH]cnc23)cc1
IC50 [1]: 0.75 µM

O=[N+]([O-])c1ccc(Nc2nc(N3CCN(CCO)CC3)nc3nc[nH]c23)cc1
IC50 [1]: 0.78 µM

NS(=O)(=O)c1ccc(Nc2nc(N3CCOCC3)nc3[nH]cnc23)cc1
IC50 [3]: 6 µM | IC50 [1]: 0.02 µM | inhibition [4]: 73.4% | IC50 [5]: 1.35 µM | inhibition [6]: 83.1% | inhibition [7]: 43.1% | inhibition [8]: 47.2% | inhibition [9]: 0% | inhibition [10]: 17.2% | inhibition [11]: 48.7% | inhibition [12]: 48.7% | inhibition [13]: 11.5% | inhibition [14]: Dose-dependent effect | inhibition [15]: Dose-dependent effect | inhibition [16]: Dose-dependent effect | Activity (MDA-MB-231): > 95% | inhibition [17]: 4.1% | inhibition [18]: 43.2% | inhibition [19]: Dose-dependent effect

c1ccc(Cn2cnc3c(Nc4ccccc4)ncnc32)cc1
IC50 [1]: > 10 µM | inhibition [2]: 13.9%

NS(=O)(=O)c1cccc(Nc2nc(N3CCNCC3)nc3[nH]cnc23)c1
IC50 [1]: 0.1 µM

c1ccc(Cn2cnc3c(N4CCOCC4)nc(N4CCOCC4)nc32)cc1
IC50 [1]: > 10 µM | inhibition [2]: 16.4%

COc1ccc(Nc2nc(N3CCNCC3)nc3[nH]cnc23)cc1
inhibition [2]: 90.5%

Cc1cccc(Nc2nc(N3CCNCC3)nc3nc[nH]c23)c1
IC50 [1]: 2.42 µM

OCCN1CCN(c2nc(Nc3ccccc3)c3nc[nH]c3n2)CC1
IC50 [1]: 3.14 µM

Cc1cccc(Nc2nc(N3CCOCC3)nc3nc[nH]c23)c1
IC50 [1]: 0.83 µM

CC(=O)Nc1ccc(Nc2nc(N3CCN(CCO)CC3)nc3[nH]cnc23)cc1
IC50 [1]: 1.59 µM

CC(=O)Nc1ccc(Nc2nc(N3CCOCC3)nc3[nH]cnc23)cc1
IC50 [1]: 0.65 µM

COc1ccc(Nc2nc(N3CCOCC3)nc3c2ncn3Cc2ccccc2)cc1
IC50 [1]: > 10 µM | inhibition [2]: 16%

Brc1ccc(Nc2ncnc3c2ncn3Cc2ccccc2)cc1
IC50 [1]: > 10 µM | inhibition [2]: 6.9%

O=[N+]([O-])c1ccc(Nc2nc(N3CCNCC3)nc3[nH]cnc23)cc1
IC50 [1]: 1.4 µM

NS(=O)(=O)c1cccc(Nc2nc(N3CCN(CCO)CC3)nc3nc[nH]c23)c1
IC50 [1]: 0.34 µM

NC(=O)c1ccc(Nc2nc(N3CCOCC3)nc3nc[nH]c23)cc1
IC50 [1]: 2.01 µM

COc1cccc(Nc2nc(N3CCN(CCO)CC3)nc3nc[nH]c23)c1
IC50 [1]: 1.2 µM

OCCN1CCN(c2nc(Nc3ccc(Cl)cc3)c3[nH]cnc3n2)CC1
IC50 [1]: 0.69 µM

O=[N+]([O-])c1cccc(Nc2nc(N3CCOCC3)nc3[nH]cnc23)c1
IC50 [1]: 0.13 µM

Brc1ccc(Nc2nc(N3CCNCC3)nc3[nH]cnc23)cc1
IC50 [1]: 1.76 µM

COc1ccc(Nc2nc(N3CCNCC3)nc3c2ncn3Cc2ccccc2)cc1
IC50 [1]: > 10 µM | inhibition [2]: 22.5%

Cc1cccc(Nc2nc(N3CCN(CCO)CC3)nc3nc[nH]c23)c1
IC50 [1]: 2.55 µM

O=[N+]([O-])c1cccc(Nc2nc(N3CCN(CCO)CC3)nc3[nH]cnc23)c1
IC50 [1]: 0.34 µM

NS(=O)(=O)c1cccc(Nc2nc(N3CCOCC3)nc3[nH]cnc23)c1
IC50 [1]: 0.12 µM

c1ccc(Cn2cnc3c(Nc4ccccc4)nc(N4CCOCC4)nc32)cc1
IC50 [1]: > 10 µM | inhibition [2]: 20.2%

COc1cccc(Nc2nc(N3CCOCC3)nc3[nH]cnc23)c1
IC50 [1]: 0.93 µM

NC(=O)c1ccc(Nc2nc(N3CCNCC3)nc3nc[nH]c23)cc1
IC50 [1]: 2.2 µM

Clc1ccc(Nc2nc(N3CCNCC3)nc3[nH]cnc23)cc1
IC50 [1]: 1.18 µM

CC(=O)Nc1ccc(Nc2nc(N3CCNCC3)nc3nc[nH]c23)cc1
IC50 [1]: 1.05 µM

NC(=O)c1ccc(Nc2nc(N3CCN(CCO)CC3)nc3[nH]cnc23)cc1
IC50 [1]: 1.22 µM

COc1ccc(Nc2nc(N3CCOCC3)nc3[nH]cnc23)cc1
IC50 [1]: 0.13 µM

Clc1ccc(Nc2nc(N3CCOCC3)nc3nc[nH]c23)cc1
IC50 [1]: 0.34 µM

COc1cccc(Nc2nc(N3CCNCC3)nc3nc[nH]c23)c1
IC50 [1]: 1.21 µM

O=[N+]([O-])c1cccc(Nc2nc(N3CCNCC3)nc3nc[nH]c23)c1
IC50 [1]: 0.95 µM

COc1ccc(Nc2nc(N3CCNCC3)nc3nc[nH]c23)cc1
IC50 [1]: 2.43 µM

O=[N+]([O-])c1ccc(Nc2nc(N3CCOCC3)nc3nc[nH]c23)cc1
IC50 [1]: 0.39 µM

COc1ccc(Nc2nc(N3CCN(CCO)CC3)nc3nc[nH]c23)cc1
IC50 [1]: 1.33 µM

NS(=O)(=O)c1ccc(Nc2nc(N3CCN(CCO)CC3)nc3nc[nH]c23)cc1
IC50 [1]: 0.26 µM

Cc1cccc(Nc2nc(N3CCNCC3)nc3[nH]cnc23)c1
inhibition [2]: 86.6%

c1ccc(Cn2cnc3c(Nc4ccccc4)nc(N4CCNCC4)nc32)cc1
IC50 [1]: > 10 µM | inhibition [2]: 35.8%

Brc1ccc(Nc2nc(N3CCOCC3)nc3c2ncn3Cc2ccccc2)cc1
IC50 [1]: > 10 µM | inhibition [2]: 10.1%
